# Assay results published in ChEMBL document CHEMBL1131532, “Synthesis and structure-activity relationships of carboxyflavones as structurally rigid CysLT1 (LTD4) receptor antagonists” (J Med Chem, 1998).
# Organism: Cavia porcellus
# Test: Ex vivo inhibition of LTD4 induced contraction of guinea pig ileum.
# Format: functional
# Conditions: not given
# Procedure, shortened: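 Ileum segments (2 cm) from male guinea pigs, mounted open-lumen on a transducer. Compounds in DMSO, 10^-5 to 3.0 × 10^-9 M, preincubated 30 min, then contraction evoked by 10^-8 M LTD4. Indomethacin (10^-6 M) added to the bath 10 min before LTD4.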
row,IC50 [nM],SMILES
1,61,O=C(O)c1cc(Br)cc2c(=O)cc(-c3cccc(OCc4ccc5ccccc5n4)c3)oc12
2,42,O=C(O)c1cccc2c(=O)cc(-c3cccc(/C=C/c4ccc5ccccc5n4)c3)oc12
3,15,O=C(O)c1cc(Cl)cc2c(=O)cc(-c3cccc(/C=C/c4ccc5ccccc5n4)c3)oc12
4,100,O=C(O)c1cc(Br)cc2c(=O)cc(-c3cccc(/C=C/c4ccc5ccccc5n4)c3)oc12
5,28,Cc1cc(C(=O)O)c2oc(-c3cccc(/C=C/c4ccc5ccccc5n4)c3)cc(=O)c2c1

# Biological target: T1, Cysteinyl leukotriene receptor 1 (Cavia porcellus) (UniProt Q2NNR5)
# T1 sequence (whole entry): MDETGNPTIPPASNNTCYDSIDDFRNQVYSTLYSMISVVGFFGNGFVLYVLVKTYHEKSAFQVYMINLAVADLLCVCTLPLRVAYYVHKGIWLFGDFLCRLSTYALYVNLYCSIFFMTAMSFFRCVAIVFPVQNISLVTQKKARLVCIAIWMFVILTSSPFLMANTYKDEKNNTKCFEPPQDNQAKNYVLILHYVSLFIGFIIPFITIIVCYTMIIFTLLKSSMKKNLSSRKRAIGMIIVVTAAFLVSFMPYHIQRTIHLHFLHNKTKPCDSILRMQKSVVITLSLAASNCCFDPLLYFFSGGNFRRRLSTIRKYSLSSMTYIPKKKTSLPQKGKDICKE
# Test: In vitro inhibition of [3H]LTD4 binding to CysLT1 receptors on guinea pig lung membranes.
# Format: tissue-based
# Parameters: concentration or dose not given beside the values
# Conditions: concentration not given here
# Procedure, shortened: (§1)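 Guinea pig lung membrane fractions (about 170 µg/mL) with 0.2 nM [3H]LTD4 and test compound in 10 mM PIPES buffer, pH 7.5 (10 mM CaCl2, 10 mM MgCl2, 50 mM NaCl, 2 mM cysteine, 2 mM glycine), 30 min at 22 °C. Stopped with ice-cold Tris-HCl/NaCl, vacuum-filtered, filter radioactivity counted. Means ± SD of three determinations. Percent inhibition taken at 10^-5 M where no KD obtained.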
row,inhibition [%],SMILES
1,32,O=C(O)c1cccc2c(=O)cc(-c3ccc(OCc4ccc5ccccc5c4)cc3)oc12
2,0,N#Cc1cc(Cl)cc2c(=O)cc(-c3cccc(/C=C/c4ccc5ccccc5n4)c3)oc12
3,32,CCOC(=O)c1cccc2c(=O)cc(-c3ccc(OCc4ccc5ccccc5n4)cc3)oc12
4,38,CCOC(=O)c1cccc2c(=O)cc(-c3cccc(OCc4ccc5ccccc5n4)c3)oc12
5,28,O=C(O)c1ccc2oc(-c3ccc(/C=C/c4ccc5ccccc5n4)cc3)cc(=O)c2c1
6,50,O=C(O)c1cccc2c(=O)cc(-c3cccc(OCc4ccccc4)c3)oc12
7,23,O=C(O)c1ccc2oc(-c3ccc(OCc4ccccc4)cc3)cc(=O)c2c1

# Biological target: T2, Cysteinyl leukotriene receptor 1 (Cavia porcellus, UniProt Q2NNR5)
# T2 sequence (Q2NNR5 whole entry): T1 sequence (whole entry)
# Test: In vitro affinity for CysLT1 receptors on guinea pig lung membranes, measured by displacement of [3H]LTD4.
# Format: tissue-based
# Conditions: not given
# Procedure, shortened: as §1, with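 “determinations.” for “determinations. Percent inhibition taken at 10^-5 M where no KD obtained.”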
row,Kd [nM],SMILES
1,11000,O=c1cc(-c2cccc(/C=C/c3ccc4ccccc4n3)c2)oc2c(-c3nn[nH]n3)cc(Cl)cc12
2,17,O=C(O)c1cccc2c(=O)cc(-c3cccc(/C=C/c4ccc5ccccc5n4)c3)oc12
3,55000,O=C(O)c1cccc2c(=O)cc(-c3ccc(OCc4ccccc4)cc3)oc12
4,1730,O=C(O)c1ccc2c(=O)cc(-c3cccc(/C=C/c4ccc5ccccc5n4)c3)oc2c1
